Measurements pooled from the literature.
Each line is one published result; the experiments were not run side by side.
Target: Mitogen-activated protein kinase 9 (MAPK9, Homo sapiens, UniProt P45984)

`CN1CCC2(CC1)NC(=O)c1c(c3ccc(Cl)c(Cl)c3n1C)C2C#N` (racemic) has a ΔTm of -0.2 °C (thermal stability, DSF; 10 µM).
For `Clc1ccc(Nc2nnc(Cc3ccncc3)c3ccccc23)cc1`, the remaining signal was 97.5% (cell-free assay; 0.5 µM).
The remaining signal of `Cc1ccc(NC(=O)c2ccc(C)c(C(F)(F)F)c2)cc1C#Cc1nn(C2CCC(O)CC2)c2ncnc(N)c12` (centres unmarked) is reported as 13% (cell-free assay; 10 µM).
For `O=C1NC(=O)c2cc(Nc3ccc(F)cc3)c(Nc3ccc(F)cc3)cc21`, the remaining signal was 61.4% (cell-free assay; 0.5 µM).
With `Oc1cccc(-c2nc(N3CCOCC3)c3oc4ncccc4c3n2)c1` the remaining activity was 100% (enzyme activity, inhibitor; 10 µM).
`CC1=C(C#N)[C@@H](c2ccc3[nH]nc(C)c3c2)C(C#N)=C(c2ccc(Cl)cc2)N1` gave a remaining binding of 89.5% (cell-free assay, competition with immobilised ligand; 1 µM).
For `COc1cc(Cl)c(C(=O)N[C@@H](CN[C@H]2CC[C@@H](N)CC2)Cc2ccc(C#N)cc2)cc1-c1ccc(CN[C@H](C)c2ccc(C)cc2)o1`, the remaining activity was 93% (enzyme activity, inhibitor; 1 µM).
With `COc1cc2ncnc(Nc3ccc(Oc4ccccc4)c(C)c3C)c2cc1OC` the inhibition was 7% (enzyme activity, inhibitor; 1 µM).
`Nc1nc(NC2CCCCC2)sc1C(=O)c1ccccc1` gave a remaining activity of 39% (enzyme activity, inhibitor; 10 µM).
`Cc1ccc(C(=O)NCc2ccsc2)cc1C#Cc1cn(C(C)C)c2ncnc(N)c12` has an activity vs control of 85% (enzyme activity, inhibitor; 1 µM).
`N#CC1c2c([nH]c3c(Cl)c(Cl)ccc23)C(=O)NC12CCCCC2` (racemic) gave a ΔTm of 0.7 °C (thermal stability, DSF; 10 µM).
`CC(C)(C)C(=O)c1sc(NC2CCCCC2)nc1N` gave a remaining activity of 90% (enzyme activity, inhibitor; 10 µM).
The inhibition of `CNC(=O)c1cc(Oc2ccc(NC(=O)Nc3ccc(Cl)c(C(F)(F)F)c3)cc2)ccn1` is reported as 54% (enzyme activity, inhibitor; 10 µM).
For `CC(C)(O)c1cncc(-c2nc3ccc(F)cc3n2C2CC2)c1`, the remaining binding was 100% (cell-free assay, competition with immobilised ligand; 1 µM).
For `Cn1c2c(c3ccc(Cl)c(Cl)c31)C(C#N)C(C)(C)NC2=O` (centres unmarked), the ΔTm was 0.4 °C (thermal stability, DSF; 10 µM).
With `Cc1nccc(COC(=O)N2C[C@@H]3[C@@H](CNC(=O)c4ccc5[nH]nnc5c4)[C@@H]3C2)n1` the remaining binding was 95% (cell-free assay, competition with immobilised ligand; 1 µM).
For `Cn1c2c(Cl)c(Cl)ccc2c2cn[nH]c(=O)c21`, the ΔTm was 0 °C (thermal stability, DSF; 10 µM).
The remaining binding of `CC(C)CC(=O)N1CCc2nc(-c3ccc(Br)cc3)nc(N(C)Cc3ccccc3)c2C1` is reported as 72% (cell-free assay, competition with immobilised ligand; 0.1 µM).
`CC1(C)NC(=O)c2[nH]c3c(Cl)c(Cl)ccc3c2C1C#N` (centres unmarked) has a ΔTm of 0.8 °C (thermal stability, DSF; 10 µM).
`O=C(Nc1cnn(-c2csc(C(=O)NC3COC3)c2)c1)Nc1ccccc1Cl` gave a remaining activity of 34.1% (enzyme activity, inhibitor; 5 µM).
`CC(C)(C)c1nc2c(s1)c1nc(N)ncc1c1ccc(NS(=O)(=O)c3c(F)cccc3F)c(F)c12` gave a remaining activity of 95% (enzyme activity, inhibitor, radiometric; 1 µM).
With `FC(F)(F)c1ccc2c(c1)nc(-c1cccnc1)n2C1CC1` the remaining binding was 100% (cell-free assay, competition with immobilised ligand; 1 µM).
`CC(C)(O)[C@H]1CC[C@H](Nc2ccc3ncc(-c4cccc(C(F)(F)F)c4)n3n2)CC1` has a remaining activity of 109% (enzyme activity, inhibitor; 1 µM).
For `C[S+]([O-])c1ccc(-c2nc(-c3ccncc3)c(-c3ccc(F)cc3)[nH]2)cc1` (centres unmarked), the remaining signal was 100% (cell-free assay; 0.5 µM).
`Cc1cnc(NC2CCOCC2)nc1-n1cnc(C(=O)NC(CN)c2cc(F)cc(Cl)c2)c1` (centres unmarked) gave a remaining activity of 72% (enzyme activity, inhibitor, radiometric; 1 µM).
The ΔTm of `Cn1c2c(c3ccc(Cl)c(Cl)c31)C(C#N)C1(CCNCC1)NC2=O` (racemic) is reported as 0.2 °C (thermal stability, DSF; 10 µM).
`Cc1cc(NC(=O)c2cccc(S(F)(F)(F)(F)F)c2)cc(-n2ccn3nc(-c4cccnc4)cc23)c1` has a remaining binding of 76.9% (cell-free assay, competition with immobilised ligand; 1 µM).
`Oc1cccc(-c2nc(N3CCOCC3)c3oc4ncccc4c3n2)c1` gave a remaining signal of 89.4% (cell-free assay; 0.5 µM).
For `CNC(=O)c1ccc(Nc2ncc(C(F)(F)F)c(NCc3nccnc3N(C)S(C)(=O)=O)n2)cc1`, the remaining binding was 95% (cell-free assay, competition with immobilised ligand; 0.1 µM).
For `CC/C(=N\NC(=O)NCc1cccc(O)c1)c1ccc(O)c(C)c1O`, the inhibition was -4.8% (enzyme activity, inhibitor; 0.1 µM).
The remaining binding of `CC(=O)N1CCC(c2ccc(C(=O)NC3=NCCN3)cc2C(F)(F)F)CC1` is reported as 92% (cell-free assay, competition with immobilised ligand; 1 µM).
`COc1cc(Nc2cnc(C#N)c(O[C@H](C)CN(C)C)n2)ncc1-c1cnn(C)c1` gave a remaining activity of 79% (enzyme activity, inhibitor, radiometric; 10 µM).
